Active and inactive are the calls of the source. The rule behind the calls is not given here.
How the values were obtained:
CAL-12T = experiment: Antiproliferative activity against human CAL-12T cells assessed as inhibition of cell growth incubated for 72 hrs by cell-titer glo assay; assay type: functional, cell-based
Procedure, shortened: (§1)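 Cells seeded 10,000–30,000/cm² (adherent) or 100,000/mL (suspension) in medium with 10% fetal calf serum; after 24 h treated in duplicate with serial dilutions for 72 h. Viable cells read by CellTiter-Glo luminescence; IC50 from sigmoidal fit; at least two independent experiments.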

[1] = Antiproliferative activity against human GM14788 cells assessed as inhibition of cell growth incubated for 72 hrs by cell-titer glo assay; assay type: functional, cell-based; settings: GM14788, 72 h
Procedure, shortened: (§2)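 Cells seeded at 10,000–30,000/cm² (adherent) or 100,000/mL (nonadherent) in medium with 10% fetal calf serum; after 24 h, treated in duplicate with serial dilutions for 72 h. Viable cell number read by CellTiter-Glo luminescence; IC50 from sigmoidal fit; at least two independent experiments.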

MOLT-4 = experiment: Antiproliferative activity against human MOLT-4 cells assessed as inhibition of cell growth incubated for 72 hrs by cell-titer glo assay; assay type: functional, cell-based; settings: MOLT-4, 72 h
Procedure, shortened: (§3)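 Cells from ATCC or ECACC, kept in supplier-recommended medium with 1% penicillin-streptomycin at 37°C, 5% CO₂. Seeded at 10,000–30,000/cm² (adherent) or 100,000/mL (nonadherent) in medium with 10% fetal calf serum. Dosed after 24 h in duplicate with serial dilutions. Viable cells read by CellTiter-Glo 72 h later. IC50 from sigmoidal fit. At least two independent experiments.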

[2] = target: Protein kinase C beta type (Homo sapiens, UniProt P05771); experiment: Inhibition of PKC beta (unknown origin) in presence of [gamma-33P]ATP
SK-MEL-28 = experiment: Antiproliferative activity against human SK-MEL-28 cells assessed as inhibition of cell growth incubated for 72 hrs by cell-titer glo assay; assay type: functional, cell-based; settings: SK-MEL-28, 72 h
[3] = target: Calcium/calmodulin-dependent protein kinase type II subunit gamma (Homo sapiens) (UniProt Q13555); experiment: Inhibition of N-terminal 6His-tagged recombinant human CaMKIIgamma (1 to 330 residues) expressed in baculovirus infected Sf21 cells assessed as residual activity at 0.1 uM relative to control
[4] = target: Hepatocyte growth factor receptor (Homo sapiens, UniProt P08581); experiment: Inhibition of MET (unknown origin) in presence of [gamma-33P]ATP
[5] = target: Homeodomain-interacting protein kinase 2 (Homo sapiens) (UniProt Q9H2X6); experiment: Inhibition of N-terminal His6-tagged recombinant human HIPK2 (165 to 564 residues) expressed in baculovirus infected Sf21 cells assessed as residual activity at 0.1 uM relative to control
A2780 = experiment: Induction of DNA damage in human A2780 cells assessed as H2AX phosphorylation at 0.5 to 1 uM incubated for 8 hrs by Western blotting analysis; assay type: functional, cell-based; settings: dose 0.5-1 µM
[6] = target: Dual specificity mitogen-activated protein kinase kinase 7 (Homo sapiens) (UniProt O14733); experiment: Inhibition of N-terminal GST-tagged recombinant human MKK7beta (2 to end residues) expressed in E. coli assessed as residual activity at 0.1 uM relative to control
KMS-11 = experiment: Antiproliferative activity against human KMS-11 cells assessed as inhibition of cell growth incubated for 72 hrs by cell-titer glo assay; assay type: functional, cell-based; settings: KMS-11, 72 h; procedure, shortened: as §2
[7] = target: Mitogen-activated protein kinase 12 (Homo sapiens) (UniProt P53778); experiment: Inhibition of recombinant GST fusion protein corresponding to full-length human SAPK3 expressed in E. coli assessed as residual activity at 1 uM relative to control
COLO-741 = experiment: Antiproliferative activity against human COLO-741 cells assessed as inhibition of cell growth incubated for 72 hrs by cell-titer glo assay; assay type: functional, cell-based; settings: COLO-741, 72 h; procedure, shortened: as §1
[8] = Antiproliferative activity against human PL-21 cells assessed as inhibition of cell growth incubated for 72 hrs by cell-titer glo assay; assay type: functional, cell-based; settings: PL-21, 72 h; procedure, shortened: as §3
[9] = target: Serine/threonine-protein kinase tousled-like 2 (Homo sapiens, UniProt Q86UE8); experiment: Inhibition of N-terminal 6His-tagged recombinant human TLK2 (388 to end residues) expressed in baculovirus infected Sf21 cells assessed as residual activity at 0.1 uM relative to control
SW48 = experiment: Antiproliferative activity against human SW48 cells assessed as inhibition of cell growth incubated for 72 hrs by cell-titer glo assay; assay type: functional, cell-based; settings: SW48, 72 h
NHDF = experiment: Induction of DNA damage in human NHDF cells assessed as H2AX phosphorylation at 0.5 to 1 uM incubated for 8 hrs followed by compound washout and measured after 24 to 48 hrs by Western blotting analysis; assay type: toxicity, cell-based; settings: dose 0.5-1 µM
[10] = Antiproliferative activity against human COLO 206F cells assessed as inhibition of cell growth incubated for 72 hrs by cell-titer glo assay; assay type: functional, cell-based; procedure, shortened: as §1
[11] = target: Aurora kinase A (Homo sapiens) (UniProt O14965); experiment: Inhibition of N-terminal 6His-tagged recombinant full-length human Aurora-A expressed in Sf21 cells assessed as residual activity at 1 uM relative to control
[12] = target: SRSF protein kinase 3 (Homo sapiens) (UniProt Q9UPE1); experiment: Inhibition of N-terminal 6His-tagged recombinant human full-length MSSK1 expressed in baculovirus infected Sf21 cells assessed as residual activity at 1 uM relative to control
[13] = Antiproliferative activity against human GM03798 cells assessed as inhibition of cell growth incubated for 72 hrs by cell-titer glo assay; assay type: functional, cell-based; settings: GM03798, 72 h; procedure, shortened: as §1
HOP-92 = experiment: Antiproliferative activity against human HOP-92 cells assessed as inhibition of cell growth incubated for 72 hrs by cell-titer glo assay; assay type: functional, cell-based; settings: HOP-92, 72 h; procedure, shortened: as §2
HL-60 = experiment: Antiproliferative activity against human HL-60 cells assessed as inhibition of cell growth incubated for 72 hrs by cell-titer glo assay; assay type: functional, cell-based; settings: HL-60, 72 h; procedure, shortened: as §2
[14] = Cmax in male cynomolgus monkey at 5 mg/kg, po by LC-MS analysis; assay type: ADME, organism-based, Macaca fascicularis; settings: in vivo
COLO 205 = experiment: Antiproliferative activity against human COLO 205 cells assessed as inhibition of cell growth incubated for 72 hrs by cell-titer glo assay; assay type: functional, cell-based; settings: COLO 205, 72 h; procedure, shortened: as §1
NCI-H1650 = experiment: Antiproliferative activity against human NCI-H1650 cells assessed as inhibition of cell growth incubated for 72 hrs by cell-titer glo assay; assay type: functional, cell-based; settings: NCI-H1650, 72 h; procedure, shortened: as §3
[15] = target: Inhibitor of nuclear factor kappa-B kinase subunit beta (Homo sapiens, UniProt O14920); experiment: Inhibition of IKK2 (unknown origin) in presence of [gamma-33P]ATP
[16] = target: Non-receptor tyrosine-protein kinase TYK2 (Homo sapiens, UniProt P29597); experiment: Inhibition of TYK2 (unknown origin) in presence of [gamma-33P]ATP
[17] = target: 3-phosphoinositide-dependent protein kinase 1 (Homo sapiens) (UniProt O15530); experiment: Inhibition of N-terminal His6-tagged recombinant human PDK1 (52 to end residues) expressed in baculovirus infected Sf21 cells assessed as residual activity at 0.1 uM relative to control
Sequence of 3-phosphoinositide-dependent protein kinase 1 (Homo sapiens) (O15530 whole entry, looked up): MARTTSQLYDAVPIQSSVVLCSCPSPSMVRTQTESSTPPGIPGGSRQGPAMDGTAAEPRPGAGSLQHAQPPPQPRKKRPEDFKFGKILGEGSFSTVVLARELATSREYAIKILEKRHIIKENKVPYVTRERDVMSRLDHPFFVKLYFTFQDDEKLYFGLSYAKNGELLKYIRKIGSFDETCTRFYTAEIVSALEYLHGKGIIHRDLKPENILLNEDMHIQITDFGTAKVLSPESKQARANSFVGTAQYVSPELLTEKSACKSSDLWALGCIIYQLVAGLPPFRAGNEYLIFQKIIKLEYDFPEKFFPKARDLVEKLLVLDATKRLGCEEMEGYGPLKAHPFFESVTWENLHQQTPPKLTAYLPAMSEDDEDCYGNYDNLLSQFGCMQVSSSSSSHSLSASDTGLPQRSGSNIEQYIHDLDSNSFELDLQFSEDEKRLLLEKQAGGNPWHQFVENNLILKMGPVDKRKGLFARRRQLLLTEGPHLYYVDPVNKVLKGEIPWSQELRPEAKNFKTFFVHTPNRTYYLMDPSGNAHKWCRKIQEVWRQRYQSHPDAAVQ

Sequence of Serine/threonine-protein kinase tousled-like 2 (Q86UE8 whole entry, looked up): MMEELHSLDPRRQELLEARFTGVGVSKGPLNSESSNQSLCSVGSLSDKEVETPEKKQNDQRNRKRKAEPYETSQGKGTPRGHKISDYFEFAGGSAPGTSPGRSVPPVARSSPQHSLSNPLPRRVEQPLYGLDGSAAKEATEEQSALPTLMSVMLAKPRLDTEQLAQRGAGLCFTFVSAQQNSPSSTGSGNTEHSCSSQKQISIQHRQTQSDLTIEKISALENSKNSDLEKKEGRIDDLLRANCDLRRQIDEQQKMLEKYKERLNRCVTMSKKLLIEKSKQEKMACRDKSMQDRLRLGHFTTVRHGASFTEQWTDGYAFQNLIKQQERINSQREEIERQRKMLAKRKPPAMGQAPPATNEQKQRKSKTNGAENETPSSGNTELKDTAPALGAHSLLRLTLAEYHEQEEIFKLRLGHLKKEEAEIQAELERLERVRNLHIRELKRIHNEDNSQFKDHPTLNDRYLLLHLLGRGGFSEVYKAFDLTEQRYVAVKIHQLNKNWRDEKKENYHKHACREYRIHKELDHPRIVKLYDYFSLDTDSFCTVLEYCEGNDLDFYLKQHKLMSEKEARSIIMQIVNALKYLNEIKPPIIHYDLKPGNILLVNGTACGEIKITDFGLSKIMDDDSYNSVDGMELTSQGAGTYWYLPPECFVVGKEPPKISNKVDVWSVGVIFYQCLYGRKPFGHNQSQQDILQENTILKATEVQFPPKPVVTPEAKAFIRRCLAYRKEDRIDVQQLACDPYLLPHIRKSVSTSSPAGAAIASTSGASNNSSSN
Sequence of Protein kinase C beta type (P05771 whole entry): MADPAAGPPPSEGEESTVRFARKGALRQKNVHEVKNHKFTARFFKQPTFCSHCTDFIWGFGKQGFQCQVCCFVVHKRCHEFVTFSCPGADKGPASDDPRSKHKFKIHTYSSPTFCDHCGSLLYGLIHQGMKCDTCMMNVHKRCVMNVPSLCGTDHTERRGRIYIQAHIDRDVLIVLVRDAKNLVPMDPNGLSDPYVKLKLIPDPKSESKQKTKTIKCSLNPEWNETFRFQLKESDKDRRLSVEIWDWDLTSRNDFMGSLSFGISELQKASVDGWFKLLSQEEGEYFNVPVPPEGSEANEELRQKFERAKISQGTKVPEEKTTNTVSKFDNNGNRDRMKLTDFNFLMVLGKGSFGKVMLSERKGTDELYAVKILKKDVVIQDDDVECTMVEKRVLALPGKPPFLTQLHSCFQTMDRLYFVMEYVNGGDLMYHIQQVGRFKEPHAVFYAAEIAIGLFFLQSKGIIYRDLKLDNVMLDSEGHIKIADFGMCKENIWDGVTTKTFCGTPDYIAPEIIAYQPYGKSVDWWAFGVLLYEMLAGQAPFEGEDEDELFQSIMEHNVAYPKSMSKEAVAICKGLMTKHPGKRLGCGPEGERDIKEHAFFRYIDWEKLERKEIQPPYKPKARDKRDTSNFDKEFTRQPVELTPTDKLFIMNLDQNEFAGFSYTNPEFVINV
Sequence of Mitogen-activated protein kinase 12 (Homo sapiens) (P53778 whole entry, the tested form may be a part): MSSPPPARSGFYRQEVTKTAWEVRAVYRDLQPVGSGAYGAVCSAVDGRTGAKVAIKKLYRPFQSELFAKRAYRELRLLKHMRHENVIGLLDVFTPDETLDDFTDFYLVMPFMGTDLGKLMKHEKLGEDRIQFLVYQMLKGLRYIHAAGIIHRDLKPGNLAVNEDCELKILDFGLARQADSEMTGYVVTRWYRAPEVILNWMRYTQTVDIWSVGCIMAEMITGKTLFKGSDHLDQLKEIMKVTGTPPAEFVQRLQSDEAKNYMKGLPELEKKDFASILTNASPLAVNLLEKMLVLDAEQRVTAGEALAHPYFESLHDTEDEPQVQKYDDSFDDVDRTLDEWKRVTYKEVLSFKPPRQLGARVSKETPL
Sequence of Inhibitor of nuclear factor kappa-B kinase subunit beta (O14920 whole entry): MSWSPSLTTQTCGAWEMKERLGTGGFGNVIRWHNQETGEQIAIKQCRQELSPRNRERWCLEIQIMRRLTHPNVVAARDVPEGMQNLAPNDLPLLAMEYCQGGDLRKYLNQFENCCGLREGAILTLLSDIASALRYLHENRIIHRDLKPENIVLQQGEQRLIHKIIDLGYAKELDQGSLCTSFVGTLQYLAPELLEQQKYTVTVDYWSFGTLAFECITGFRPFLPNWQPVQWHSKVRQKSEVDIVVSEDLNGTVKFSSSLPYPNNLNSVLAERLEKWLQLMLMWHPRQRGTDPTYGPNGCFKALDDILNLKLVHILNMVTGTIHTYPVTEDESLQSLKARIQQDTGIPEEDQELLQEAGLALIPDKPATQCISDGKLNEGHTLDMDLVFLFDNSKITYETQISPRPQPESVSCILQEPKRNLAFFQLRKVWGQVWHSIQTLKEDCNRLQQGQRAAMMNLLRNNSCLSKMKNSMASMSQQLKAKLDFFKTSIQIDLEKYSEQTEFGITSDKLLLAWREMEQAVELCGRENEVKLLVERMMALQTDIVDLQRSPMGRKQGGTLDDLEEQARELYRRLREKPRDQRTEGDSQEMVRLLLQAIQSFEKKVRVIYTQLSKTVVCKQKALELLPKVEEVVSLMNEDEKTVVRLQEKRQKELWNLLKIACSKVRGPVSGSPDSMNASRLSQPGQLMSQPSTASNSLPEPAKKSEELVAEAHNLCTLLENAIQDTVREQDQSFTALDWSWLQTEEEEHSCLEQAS
Sequence of Hepatocyte growth factor receptor (P08581 whole entry, the tested form may be a part): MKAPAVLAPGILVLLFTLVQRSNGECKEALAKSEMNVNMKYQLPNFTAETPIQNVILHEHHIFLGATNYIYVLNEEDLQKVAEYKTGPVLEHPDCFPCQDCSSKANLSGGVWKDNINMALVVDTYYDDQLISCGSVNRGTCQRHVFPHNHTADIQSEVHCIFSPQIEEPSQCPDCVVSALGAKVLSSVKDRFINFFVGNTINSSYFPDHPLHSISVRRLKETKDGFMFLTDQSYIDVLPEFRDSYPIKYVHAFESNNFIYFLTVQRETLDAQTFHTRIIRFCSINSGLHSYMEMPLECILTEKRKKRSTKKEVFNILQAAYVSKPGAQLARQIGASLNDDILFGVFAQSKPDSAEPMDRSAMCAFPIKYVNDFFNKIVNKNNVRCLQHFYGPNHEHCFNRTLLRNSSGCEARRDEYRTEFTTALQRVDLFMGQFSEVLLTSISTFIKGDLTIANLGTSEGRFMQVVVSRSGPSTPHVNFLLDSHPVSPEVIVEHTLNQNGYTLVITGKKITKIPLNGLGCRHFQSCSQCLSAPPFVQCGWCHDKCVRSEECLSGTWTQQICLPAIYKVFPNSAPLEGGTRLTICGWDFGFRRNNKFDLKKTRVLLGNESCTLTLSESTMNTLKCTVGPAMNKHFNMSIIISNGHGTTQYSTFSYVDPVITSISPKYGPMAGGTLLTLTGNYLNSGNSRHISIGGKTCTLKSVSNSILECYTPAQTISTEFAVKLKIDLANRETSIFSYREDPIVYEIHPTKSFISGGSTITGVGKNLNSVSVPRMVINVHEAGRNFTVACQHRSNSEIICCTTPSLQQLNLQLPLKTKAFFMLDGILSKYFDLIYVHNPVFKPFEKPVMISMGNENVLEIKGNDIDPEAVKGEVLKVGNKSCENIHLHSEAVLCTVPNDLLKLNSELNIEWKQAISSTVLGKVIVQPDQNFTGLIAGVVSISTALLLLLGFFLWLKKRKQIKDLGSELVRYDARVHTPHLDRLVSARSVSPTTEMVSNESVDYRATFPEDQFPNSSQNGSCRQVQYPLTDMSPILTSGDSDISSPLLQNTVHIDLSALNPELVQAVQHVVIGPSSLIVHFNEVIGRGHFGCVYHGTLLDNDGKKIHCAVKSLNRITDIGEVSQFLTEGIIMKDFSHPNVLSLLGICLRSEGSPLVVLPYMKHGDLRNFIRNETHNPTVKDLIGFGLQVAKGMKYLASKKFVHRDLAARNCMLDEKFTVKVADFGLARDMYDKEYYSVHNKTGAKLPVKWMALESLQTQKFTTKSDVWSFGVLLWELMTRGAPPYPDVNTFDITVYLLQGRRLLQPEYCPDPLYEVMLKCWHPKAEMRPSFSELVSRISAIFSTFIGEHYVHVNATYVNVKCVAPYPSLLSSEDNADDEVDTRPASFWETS
Sequence of Aurora kinase A (Homo sapiens) (O14965 whole entry): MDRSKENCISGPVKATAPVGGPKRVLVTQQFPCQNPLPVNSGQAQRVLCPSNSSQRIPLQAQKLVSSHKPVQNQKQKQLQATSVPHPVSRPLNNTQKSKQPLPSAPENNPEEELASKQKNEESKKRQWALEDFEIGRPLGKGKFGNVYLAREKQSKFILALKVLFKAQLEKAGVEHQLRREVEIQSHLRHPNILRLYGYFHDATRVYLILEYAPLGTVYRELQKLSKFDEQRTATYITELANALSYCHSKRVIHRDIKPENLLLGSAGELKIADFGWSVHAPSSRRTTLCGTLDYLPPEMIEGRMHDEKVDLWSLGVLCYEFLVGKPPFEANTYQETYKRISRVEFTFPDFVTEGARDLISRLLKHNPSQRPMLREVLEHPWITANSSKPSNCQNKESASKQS

## CN1CCN(c2ccc(OC(F)(F)F)c(Nc3ncc4c(n3)-c3c(c(C(N)=O)nn3CCO)CC4)c2)CC1 [ONVANSERTIB]
CAL-12T
  IC50: 191 nM
[1]
  IC50: 82 nM
MOLT-4
  IC50: 45 nM
[2]
  IC50: > 10000 nM
SK-MEL-28
  IC50: 78 nM
[3]
  Activity: 123%
[4]
  IC50: > 10000 nM
[5]
  Activity: 118%
A2780
  Activity: Active
[6]
  Activity: 85%
KMS-11
  IC50: 46 nM
[7]
  Activity: 113%
COLO-741
  IC50: 108 nM
[8]
  IC50: 22 nM
[9]
  Activity: 182%
SW48
  IC50: 32 nM
NHDF
  Activity: Non-Toxic
[10]
  IC50: 93 nM
[11]
  Activity: 113%
[12]
  Activity: 89%
[13]
  IC50: 55 nM
HOP-92
  IC50: 283 nM
HL-60
  IC50: 73 nM
[14]
  Cmax: 1900 nM
COLO 205
  IC50: 32 nM
NCI-H1650
  IC50: 2420 nM
[15]
  IC50: > 10000 nM
[16]
  IC50: > 10000 nM
[17]
  Activity: 142%

Source: ChEMBL document CHEMBL5678806, “NMS-P937, an orally available, specific small-molecule polo-like kinase 1 inhibitor with antitumor activity in solid and hematologic malignancies” (Mol Cancer Ther, 2012)
